Assays:
[1] = in MeOH, used as standard; cited from earlier work
[2] = system: DU-145 cells; assay: DU-145 viability; assay type: cell-based, human; details: 5 μM, vinblastine 0–5 nM, blue light, Figure 7C
Method in brief: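 DU-145 cells (7000/well) were grown overnight, then given test compound (5 μM, 1% DMSO) in octuplicate for 1 h at 37 °C. Medium was replaced with vinblastine (5 nM; 2.5 or 5 nM in one set) or vehicle. Plates received blue LED light (460–470 nm, 20 min, 56 J/cm²) or were kept dark, then 72 h. MTT read at 570 nm, blank-normalized, as percent of vehicle control.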

[3] = system: DU-145 cells; assay: Chou–Talalay synergy determination with vinblastine; assay type: cell-based, human; details: light conditions
Method in brief: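 DU-145 cells (7000/well, DMEM with 10% FBS and penicillin/streptomycin) were grown overnight (16 h, 37 °C, 5% CO₂). They were pretreated 1 h with test compound (10–1 μM) or vehicle (1% DMSO), then switched to vinblastine (10–0.5 nM) or vehicle, in quadruplicate. Blue light 460–470 nm for 20 min, then 72 h. MTT read at 570 nm, blank-subtracted, as percent effect. Chou–Talalay EC50 and CI computed per combination.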

| Molecule | Quantum yield of singlet oxygen production (ΦΔ) [1] | synergy with vinblastine (viability) [2] | synergism with vinblastine (Chou–Talalay) [3] |
| --- | --- | --- | --- |
| [Ru+2].c1ccc(-c2ccccn2)nc1.c1ccc(-c2ccccn2)nc1.c1ccc(-c2ccccn2)nc1 [[Ru(bpy)3]^2+] | 0.81 |  |  |
| [Ru(tpy)(Me2dppn)(py)](PF6)2 [Compound 27, reference compound] |  | does not | weaker synergism |

From paper PMC8265689 (Journal of the American Chemical Society, 2021)
